In ChEMBL document CHEMBL3576784, “Azolylthioacetamide: A Highly Promising Scaffold for the Development of Metallo-β-lactamase Inhibitors” (ACS Med Chem Lett, 2015):

Target: Beta-lactamase (Aeromonas veronii, UniProt O31272)
Experiment: Inhibition of Aeromonas veronii metallo-beta-lactamase ImiS expressed in Escherichia coli BL21(DE3) using imipenem substrate pre-incubated for 30 mins by Lineweaver-Burk plot method
Conditions: not given; call rule not given here
Procedure, shortened: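 Purified enzyme; initial rates of imipenem hydrolysis followed by UV spectrophotometry (262 or 300 nm) in 50 mM Tris pH 7.0, 25 °C. Substrate 24–140 μM, inhibitor 0–10 μM. Rates in triplicate and averaged. Inhibition mode from Lineweaver–Burk plots. Ki from fits of initial velocity vs substrate concentration at each inhibitor level.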

Chain of Beta-lactamase (O31272 whole entry): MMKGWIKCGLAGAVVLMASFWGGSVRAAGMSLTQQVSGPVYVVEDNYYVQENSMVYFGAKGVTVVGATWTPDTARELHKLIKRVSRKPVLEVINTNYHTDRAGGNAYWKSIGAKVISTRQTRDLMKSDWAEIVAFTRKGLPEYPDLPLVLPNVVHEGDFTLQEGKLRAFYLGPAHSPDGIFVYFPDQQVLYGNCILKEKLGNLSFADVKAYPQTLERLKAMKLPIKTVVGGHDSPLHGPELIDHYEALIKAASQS

| Ki | SMILES |
| --- | --- |
| Not Active | O=C(CSc1nnc(-c2ccccc2C(=O)O)[nH]1)NCc1ccccc1 |
| Not Active | O=C(O)CCc1nnc(SCC(=O)Nc2nc3ccccc3s2)[nH]1 |
| Not Active | O=C(O)CCCc1nnc(SCC(=O)Nc2nc3ccccc3[nH]2)[nH]1 |

Same assay, conditions: read-out: Ki

| SMILES | Ki [µM] |
| --- | --- |
| O=C(CSc1nnc(-c2ccccc2C(=O)O)[nH]1)Nc1ccccc1 | 1.8 |
| O=C(CSc1nnc(-c2ccccc2C(=O)O)[nH]1)Nc1nc2ccccc2[nH]1 | 3.6 |
| O=C(CSc1nnc(-c2ccccc2C(=O)O)[nH]1)Nc1nc2ccccc2s1 | 1.2 |
| O=C(CSc1nnc(-c2ccccc2C(=O)O)[nH]1)Nc1ccc([N+](=O)[O-])cc1 | 2.2 |
| O=C(CSc1nnc(-c2ccccc2C(=O)O)[nH]1)Nc1ccccc1Cl | 2.3 |
| O=C(CSc1nnc(-c2ccccc2C(=O)O)[nH]1)Nc1cccc(Cl)c1 | 2.4 |
| O=C(CSc1nnc(-c2ccccc2C(=O)O)[nH]1)Nc1ccccc1[N+](=O)[O-] | 2.7 |
| O=C(CSc1nnc(-c2ccccc2C(=O)O)[nH]1)Nc1cccc([N+](=O)[O-])c1 | 1.9 |

The remaining lines, values ahead:

| Ki [µM] | SMILES |
| --- | --- |
| 1.4 | O=C(CSc1nnc(-c2ccccc2C(=O)O)[nH]1)Nc1ccc(Cl)cc1 |
| > 5000 | O=C(O)CCc1nnc(SCC(=O)Nc2ccccc2)[nH]1 |
| > 2500 | O=C(O)CCc1nnc(SCC(=O)Nc2nc3ccccc3[nH]2)[nH]1 |
| > 5000 | O=C(O)CCc1nnc(SCC(=O)Nc2ccc(Cl)cc2)[nH]1 |
